Exocytosis inh = lytic granule exocytosis inhibition | inhibition, % at 10 µM | actives 0.66% (n = 360,000) | TALL-104 LAMP-1 surface exposure, flow cytometry; cells stimulated with thapsigargin and PMA | AID 651702;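 active = inhibition above about 55%, limit read from the data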
MC4R ag barr = agonists of human melanocortin 4 receptor (MC4R) beta-arrestin | activation, % at 8.9 µM | P32245 | U2OS MC4R beta-arrestin complementation, luminescence; percent of melanotan II response, DMSO zero | actives 0.98% (n = 360,000);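 active = activation above a per-plate cutoff, the mean activation of sample wells on that plate plus 3 SD, cut at about 8% in these data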
MC4R antagonist = blocks human MC4R cAMP signaling; inhibition, % at 6.5 µM; MC4R-expressing cells, MTII-stimulated cAMP, LANCE TR-FRET; P32245; actives 0.48% (n = 360,000); AID 540295;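 active = inhibition above its plate's cutoff, the mean of tested wells on that plate plus 3 SD, cut at about 29% in these data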;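 note: 0% = Melanotan II alone and 100% = Melanotan II plus saturating MCL0020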
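System: U2OS cells stably expressing human melanocortin 4 receptor (MC4R). Reagent: Melanotan II challenge after compound preincubation. Doses: 6.5 µM. Times: 30-min compound, 1-h challenge, 1-h detection, room temperature. Measured by: TR-FRET with Eu-cAMP and labeled anti-cAMP, 671 nm. Replicates: singlicate.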
PGE2 EP2 inh = EP2 receptor (human) inhibition; inhibition, % at 25 µM; C6 glioma cells expressing human EP2, cAMP TR-FRET; cells stimulated with saturating PGE2; actives 0.52% (n = 260,000); AID 1422; P43116;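 active = percent inhibition above 40 after rounding to a whole number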;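 note: rat C6 glioma host cells with rolipram phosphodiesterase inhibitor present; the protocol text gives 20 µM as final concentration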
Target sequence (P43116 whole entry, looked up): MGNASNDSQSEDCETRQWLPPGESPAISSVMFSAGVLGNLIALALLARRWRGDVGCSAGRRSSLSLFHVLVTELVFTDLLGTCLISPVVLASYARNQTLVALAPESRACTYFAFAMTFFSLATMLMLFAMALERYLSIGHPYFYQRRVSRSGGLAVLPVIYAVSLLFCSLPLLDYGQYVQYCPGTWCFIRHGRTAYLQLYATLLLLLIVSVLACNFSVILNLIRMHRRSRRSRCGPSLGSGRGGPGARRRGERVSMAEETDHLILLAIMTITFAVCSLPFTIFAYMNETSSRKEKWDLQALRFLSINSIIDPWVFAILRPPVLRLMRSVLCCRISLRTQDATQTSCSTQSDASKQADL
EP2 modulator = modulators of human EP2 prostaglandin E2 receptor; P43116; EP2-expressing cells, cAMP HTRF FRET, PGE2 co-stimulation; induction, % at 25 µM; actives 0.83% (n = 260,000); AID 940;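 active = compounds whose cAMP rise, as percent of the full-agonist control response, exceeds 60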;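 note: rat C6 glioma line stably carrying human EP2 under a CMV promoter; the protocol text gives 20 µM as final concentration; 100% = response of wells given 1 µM PGE2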
T cell HTS = T cell immune modulators affecting CD8 T cell-vesicle binding | actives 0.068% (n = 330,000) | 2C CD8+ T cell-vesicle binding, flow cytometry; active compounds read low | response (vesicle binding), % at 7 µM | AID 2052;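 active = response, share of CD8 T cells binding vesicles, and their 90th percentile fluorescence all below set limits, cut at about 80% in these data, passing the limit was not always enough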;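 note: values below 100% mean blocked vesicle binding to the CD8+ T cells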
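Assay system: 2C TCR transgenic mouse naive CD8+ T cells, MACS-purified | Read-out: CD8+ gate FL2 mean fluorescence as % of same-row positive control | Signal: High-throughput flow cytometry with anti-B7-1 and anti-CD8 staining | Timing: Binding step 1.5 h, 37 °C, antibody labelling 20 min, ice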
MC4R barr ag = human MC4R beta-arrestin agonism confirmation | shares compounds with MC4R ag barr | U2OS MC4R beta-arrestin recruitment, luminescence; scaled DMSO 0%, Melanotan II 100% | activation, % at 8.9 µM | actives 31% (n = 2,400) | AID 602192;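 active = mean activation across replicates above the hit cutoff set in the earlier primary screen, cut at about 8% in these data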
MOR-DOR barr ag = activates mu-delta opioid heterodimer, MC4R agonist counter-screen; AID 602194; shares compounds with MC4R ag barr; actives 5.8% (n = 2,400); U2OS PathHunter beta-arrestin, beta-gal luminescence; percent of deltorphin B response, DMSO zero; activation, % at 9.2 µM;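 active = mean activation across replicates exceeds the hit threshold derived in the earlier primary screen, cut at about 18% in these data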;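 note: 100% = deltorphin B at 0.9 µM final and 0% = DMSO alone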
* = called active by the depositor; i = inactive; / = no result given; ! = not confirmed by another sample. Only some compounds are listed: those with a hit (about 2.6% of all), similar ones and a draw of the others.

SMILES	Exocytosis inh	MC4R ag barr	MC4R antagonist	PGE2 EP2 inh	EP2 modulator	T cell HTS	MC4R barr ag	MOR-DOR barr ag
O=S(=O)(c1ccc(NC(=S)Nc2ccc(OC(F)F)cc2)cc1)N1CCOCC1	6	7	-7	18	-49	218	/	/
Cc1c(Cl)c(C(=O)N2CCCc3ccccc32)nn1C	5	-1	5	16	-12	176	/	/
CCN1CCN(Cc2ccc(NC(=O)c3ccc(C)c(NC(=O)c4c[nH]c5cc(C(F)(F)F)ccc5c4=O)c3)cc2C(F)(F)F)CC1	24	12*!	-2	15	-11	/	5	78*
CC(C)(C)OC(=O)N[C@@H](Cc1ccccc1)c1nnc(SCC(=O)O)o1	1	-2	2	7	14	586	/	/
COCCN1C(=O)C(=O)/C(=C(\O)c2cccc(OC)c2)C1c1ccncc1 (stereo not drawn)	/	/	/	4	-1	/	/	/
CCn1c2ccccc2c2cc(CNCc3ccc(OC)cc3OC)ccc21	44	41*	2	32	-86	217	52*	21*
COc1ccc2cc(CNCCOCCOCCNCc3ccc4cc(OC)ccc4c3)ccc2c1	47	17*	5	/	/	/	58*	20*
Cc1c(C(=O)Nc2ccc(C(F)(F)F)cc2)sc2ncn(CC(=O)N3CCN(c4ccccn4)CC3)c(=O)c12	3	14*	-5	/	/	480	5	9
CCOc1ccccc1NC(=O)Cn1nnc(-c2ccc(OCC)c(OCC)c2)n1	3	9.7*	-1	5	32	467	3	4
O=C(Nc1cccc(F)c1)NC1CC2CCCC(C1)N2C1CC1 (stereo not drawn)	-1	-1	-3	3	-30	383	/	/
OC(CNCCc1ccc(C(F)(F)F)cc1)COc1ccc2ccccc2c1 (stereo not drawn)	25	12*	6	14	-77	146	9.4*	7
CC(CCC(=O)NN)C1CCC2C3CCC4CC(O)CCC4(C)C3CCC12C (stereo not drawn)	7	2	-1	/	/	/	/	/
CCC(=O)N1CCc2cc(Br)cc(S(=O)(=O)CC(=O)OC)c21	0	0	4	9	5	195	/	/
O=C(Nc1ccccc1)N(C1=NCCCCS1)c1cccc2ccccc12	-4	-1	1	9	46	462	/	/
Cc1ccc(-c2nn3c(C)nnc3s2)cc1NC(=O)c1ccc(-c2cccc(Cl)c2)o1	1	13*	2	11	-5	/	0	3
OC(CNCCc1ccc(C(F)(F)F)cc1)COc1cccc2ccccc12 (stereo not drawn)	31	15*	12	8	-69	140	20*	10
O=c1[nH]c(-c2ccc(-c3cccc(Cl)c3)o2)nc2ccccc12	6	13*	-3	/	/	361	-2	2
CCCCCCN1C=C/C(=C\C=C(C#N)C#N)c2ccccc21	0	11*	-1	5	-13	568	12*	13
COc1ccc(OC)c(-c2cc(C(=O)Nc3cc(C)on3)no2)c1	-2	17*	-14	9	-2	298	10*	10
O=C(O)CCCCCN1C(=O)/C(=C/c2cn(-c3ccccc3)nc2-c2cccs2)SC1=S	2	5	18	/	/	/	/	/
Cc1c(OCC(=O)NCC2CCC(C(=O)O)CC2)ccc2c(-c3ccccc3)cc(=O)oc12 (stereo not drawn)	-5	0	4	/	/	192	/	/
COc1ccc2c(c1)CCc1c(C(=O)Nc3ccn(Cc4ccc(C)cc4)n3)noc1-2	1	30*	-13	3	0	183	37*	8
COc1ccc(C(=O)c2cn(-c3cccc(Br)c3)nc2C(C)=O)cc1	-10	15*	-2	/	/	457	2	4
O=C(COC(=O)c1sc2ccccc2c1Cl)Nc1ncc(Cl)cc1Cl	1	27*	-5	10	-8	338	-2	4
CCN1CCN(C(=O)c2cc(-c3cccnc3)nc3ccc(Br)cc23)CC1	0	-2	6	16	-6	348	/	/
SMILES	Exocytosis inh	MC4R ag barr	MC4R antagonist	PGE2 EP2 inh	EP2 modulator	T cell HTS	MC4R barr ag	MOR-DOR barr ag
COc1ccc(N2CCN(C(=O)C3COc4ccccc4O3)CC2)cc1 (stereo not drawn)	-1	1	1	12	5	173	/	/
COc1ccc(-c2cnc3c(NC(C)=O)cc(-c4ccsc4)cn23)cc1OC	8	11*	5	/	/	/	15*	4
Cc1ccc(CNc2nc(C)nc3sc4c(c23)CCC4)cc1	15	3	-7	4	33	140	/	/
Nc1ccccc1N=Nc1c(S(=O)(=O)O)cc2cc(S(=O)(=O)O)cc(O)c2c1O	/	/	/	37	32	/	/	/
O=C(Nc1ccccc1Cl)Nc1ccnn1C1CCN(C(=O)c2cscn2)CC1	3	1	-1	/	/	341	/	/
Cc1ccccc1OCC(=O)N=Nc1c(O)n(C)c2ccccc12	-2	18*	4	10	1	353	5	4
COc1cccc2cc(-c3nnc(SCC(=O)Nc4cc(C(F)(F)F)ccc4Cl)n3N)oc12	-1	21*	0	10	11	235	1	6
Fc1cc(Br)ccc1Nc1nc2ccccc2n2nnnc12	8	14*	-1	14	-1	597	9.6*	5
COc1ccc(OC)c(NC(=O)C2(C)CCN2C(=O)Cc2ccc(Cl)cc2Cl)c1 (stereo not drawn)	-2	-1	4	/	/	/	/	/
COc1ccc(-c2cc(C(=O)Nc3c(C)nn(Cc4ccccc4Cl)c3C)no2)cc1	-1	13*	-4	6	-56	473	11*	4
CC(=O)Oc1ccc2c(=O)c(-c3ccccc3)coc2c1	2	0	-9	6	3	219	/	/
NC(=S)N/N=C/c1cc([N+](=O)[O-])ccc1OCCOc1ccccc1	-1	16*	-12	14	-15	534	2	4
CCOc1cc(/C=C2\N=C(C)OC2=O)cc(Br)c1OCCc1ccccc1	-1	-2	19	11	32	184	/	/
CC(Oc1ccc(Br)cc1Cl)C(=O)Nc1ccncc1 (stereo not drawn)	9	-2	5	/	/	222	/	/
O=C(CSc1nnnn1-c1ccccc1)Nc1nsc(-c2ccc(Cl)cc2)n1	2	16*	7	12	-15	278	5	4
CCOC(=O)c1sc2nc(CSc3ccccc3Cl)[nH]c(=O)c2c1C	-2	10*	-6	10	3	i	3	2

Source: PubChem (several laboratories)
